This is an account of results in ChEMBL document CHEMBL5104213, “Evaluation of the effect of a cell penetrating peptide (TAT) towards tailoring the targeting efficacy and tumor uptake of porphyrin” (RSC Med Chem, 2022).

Data set [1] deals with A549. In words: Cytotoxicity against human A549 cells assessed as cell growth inhibition at 0.5 to 10 uM incubated for 24 hrs under dark condition by MTT assay. Type of data set: functional, cell-based. The settings on record: dose 0.5-10 µM, DDE = dose-dependent effect. The gist of the method: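 A549 in DMEM/10% FBS, 7 × 10³ cells/well seeded, overnight at 37 °C, 5% CO₂; treated at 0.5, 1, 2.5, 5, 10 μM without light, buffer control, n = 6. After 24 h, MTT added to a final 0.5 mg mL⁻¹ for 4 h; formazan dissolved in DMSO, A570 read with 660 nm reference; % dead cells calculated against vehicle control.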
In general terms: Tetrazolium assays rely on reduction of a dye to a coloured formazan, in cell work by metabolically active cells.

Data set [2] is described as follows: Drug uptake in tumor of iv dosed Swiss mouse infected with mouse HSDM1C1 cells administered with radiolabeled Gallium-68 measured after 60 mins. Type of data set: ADME, organism-based, Neoplasm. The settings on record: in vivo, 1 h. Put shortly: (§1)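 Fibrosarcoma grown from ~10⁶ HSDM1C1 cells injected subcutaneously on the dorsum, used at ~1 cm tumour diameter; 20–25 g Swiss mice. ⁶⁸Ga-labelled, Sep-Pak-purified preparation (~100 μCi, 3.7 MBq, 150 μL, saline) given i.v. via tail vein. Killed by CO₂ at 30 or 60 min, n = 3; blood by cardiac puncture, organs excised, washed, weighed and counted by NaI(Tl); % IA per g.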

Data set [3] is described as follows: Drug uptake in tumor of iv dosed Swiss mouse infected with mouse HSDM1C1 cells administered with radiolabeled Gallium-68 measured after 30 mins. It counts as ADME, organism-based, Neoplasm. As to conditions: in vivo, 0.5 h. Put shortly:
as §1

Data set [4] is described as follows: Drug uptake in liver of iv dosed Swiss mouse infected with mouse HSDM1C1 cells administered with radiolabeled Gallium-68 measured after 30 mins. Type of data set: ADME, organism-based. As to conditions: in vivo, 0.5 h. Put shortly:
as §1

Data set [5] in a line: Drug uptake in spleen of iv dosed Swiss mouse infected with mouse HSDM1C1 cells administered with radiolabeled Gallium-68 measured after 60 mins. It counts as ADME, organism-based. The settings on record: in vivo, 1 h. Put shortly: as §1
Data set [6] can be described thus: Drug uptake in lung of iv dosed Swiss mouse infected with mouse HSDM1C1 cells administered with radiolabeled Gallium-68 measured after 60 mins. Type of data set: ADME, organism-based. The settings on record: in vivo, 1 h. Put shortly: as §1
Data set [7] in a line: Drug uptake in lung of iv dosed Swiss mouse infected with mouse HSDM1C1 cells administered with radiolabeled Gallium-68 measured after 30 mins. The settings on record: in vivo, 0.5 h. Type of data set: ADME, organism-based. The gist of the method:
as §1

The nature of data set [8]: Drug uptake in blood of iv dosed Swiss mouse infected with mouse HSDM1C1 cells administered with radiolabeled Gallium-68 measured after 60 mins. It counts as ADME, organism-based. As to conditions: in vivo, 1 h. The gist of the method:
as §1

Data set [9] is described as follows: Octanol-water partition coefficient, logP of the compound. It counts as physicochemical. Put shortly: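 ⁶⁸Ga-labelled preparation (100 μL) added to octanol (1.0 mL) and water (900 μL), mixed, centrifuged 2500 rpm for 5 min. Aliquots of each layer counted by NaI(Tl); log P taken as log of organic/aqueous count ratio.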
The subject of data set [10] is A549. The experiment in a line: Cytotoxicity against human A549 cells assessed as cell growth inhibition at 1 uM incubated for 24 hrs under light exposure by MTT assay. It counts as functional, cell-based. Put shortly: (§2)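 A549 plated as for MTT, incubated with compound (0.5 or 1 μM) for 6 h, then irradiated by LED at 42 W m⁻² for 90 min (0.02 kJ cm⁻²). Cells then held 18 h at room temperature and assayed by MTT. Controls were light without compound and compound without light.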

Data set [11] can be described thus: Drug uptake in kidney of iv dosed Swiss mouse infected with mouse HSDM1C1 cells administered with radiolabeled Gallium-68 measured after 60 mins. It counts as ADME, organism-based. As to conditions: in vivo, 1 h. The gist of the method: as §1
A short description of data set [12]: Drug uptake in blood of iv dosed Swiss mouse infected with mouse HSDM1C1 cells administered with radiolabeled Gallium-68 measured after 30 mins. It counts as ADME, organism-based. The settings on record: in vivo, 0.5 h. Put shortly:
as §1

A short description of data set [13]: Drug uptake in spleen of iv dosed Swiss mouse infected with mouse HSDM1C1 cells administered with radiolabeled Gallium-68 measured after 30 mins. Type of data set: ADME, organism-based. As to conditions: in vivo, 0.5 h. Put shortly: as §1
A short description of data set [14]: Drug uptake in kidney of iv dosed Swiss mouse infected with mouse HSDM1C1 cells administered with radiolabeled Gallium-68 measured after 30 mins. The settings on record: in vivo, 0.5 h. Type of data set: ADME, organism-based. The gist of the method:
as §1

The nature of data set [15]: Drug uptake in liver of iv dosed Swiss mouse infected with mouse HSDM1C1 cells administered with radiolabeled Gallium-68 measured after 60 mins. As to conditions: in vivo, 1 h. Type of data set: ADME, organism-based. Put shortly: as §1
The test system of data set [16] is A549. The experiment in a line: Cytotoxicity against human A549 cells assessed as cell growth inhibition incubated for 24 hrs under light exposure by MTT assay. It counts as functional, cell-based. As to conditions: A549, 24 h. Put shortly:
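Photocytotoxicity IC₅₀ determination in A549 cells: 6 h compound exposure at 0.1, 0.5, 1, 2.5, 5.0, 10.0, 20.0 μM, then LED light dose of 0.02 kJ cm⁻² and 18 h post-irradiation incubation before MTT read-out. % cell death plotted against log concentration (nM) to derive IC₅₀.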

Data set [17] has as its system A549. In words: Cytotoxicity against human A549 cells assessed as cell growth inhibition at 0.5 uM incubated for 24 hrs under light exposure by MTT assay. Type of data set: functional, cell-based. The gist of the method: as §2

The source made the active and inactive calls. The rule behind the calls is not given here.

The term logP denotes a log measure of how a compound divides between an organic and an aqueous phase. High values mean a more lipophilic compound, low ones a more hydrophilic compound. A word on the IC50: it is the concentration that gives 50% inhibition. On to `O=C(O)COc1ccc(-c2c3nc(c(-c4ccc(OCC(=O)O)cc4)c4ccc([nH]4)c(-c4ccc(OCC(=O)O)cc4)c4nc(c(-c5ccc(O)cc5)c5ccc2[nH]5)C=C4)C=C3)cc1`, for which, in data set [1], the Activity entry is “Dde”. In addition, the Ct in data set [2] turned out to be 2.45%; in [3], 2.53%; in [4], 23.46%; in data set [5], 3.23%; in [6], 5.33%; in [7], 8.87%. Moreover, the Ct in data set [8] was determined as 6.87%; in data set [11], 3.35%; in data set [12] it was 9.97%; in data set [13], 5.52%; in data set [14], 4.78%; in data set [15], 15.11%. Also, the logP in [9] was -1.54. The outcome in data set [10] and in [17] was Active. The concentration for half-maximal inhibition (IC50) in [16] was found to be 5.65 µM.
